Assay results reported in ChEMBL document CHEMBL1123801, “Synthesis and antifungal activity of new 1-vinylimidazoles” (1987).
Converted amounts (≈) assume the structure as drawn.

Experiments:
Type in all cases: functional
[1] = test system: Aspergillus fumigatus; experiment: Minimum inhibitory concentration (MIC) against Aspergillus fumigatus
Summary of the method: (§1)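 Broth microdilution in Sabouraud's glucose broth. Final inocula 1×10^5 cells/mL for the yeast (C. albicans) and 1×10^5 conidia/mL for the mold (A. fumigatus) and the dermatophyte (T. asteroides). MIC read as the fungistatic end point. Lowest value of duplicated experiments.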

[2] = test system: Candida albicans; experiment: Inhibition of pseudomycelium formation of Candida albicans.; settings: read-out: MEC
Summary of the method: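 C. albicans KE-2 (clinical isolate), final inoculum 1×10^6 yeast cells/mL in EMEM with 20% calf serum. Compounds serially diluted by the microtiter dilution system used for MICs. After incubation, wells Giemsa-stained (5% in phosphate buffer) and examined microscopically. MEC (μg/mL) = lowest concentration preventing typical pseudomycelium formation. Lowest value of duplicated experiments.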

[3] = test system: Candida albicans; experiment: Minimum inhibitory concentration (MIC) against Candida albicans; summary of the method: as §1
[4] = test system: Trichophyton benhamiae; experiment: Minimum inhibitory concentration against Trichophyton asteroides; summary of the method: as §1

SMILES | MIC [1] | minimal effective concentration [2] | MIC [3] | MIC [4]
CC(C)=C(c1ccccc1OCC(C)(C)C)n1ccnc1 | 6.3 µg/mL (≈ 22.2 µM) | 0.31 µg/mL | 25 µg/mL (≈ 87.9 µM) | 0.1 µg/mL (≈ 0.352 µM)
CCC(CC)=C(c1cc(Cl)ccc1OCCC(C)C)n1cncn1 | > 100 µg/mL | 1.25 µg/mL | > 100 µg/mL | 0.8 µg/mL (≈ 2.3 µM)
C=C(c1ccccc1OCCc1ccccc1)n1ccnc1 | 0.4 µg/mL (≈ 1.38 µM) | 1.25 µg/mL | 12.5 µg/mL (≈ 43 µM) | 0.1 µg/mL (≈ 0.344 µM)
C=C(c1cc(Cl)ccc1OCC(C)C)n1ccnc1 | 0.8 µg/mL (≈ 2.89 µM) | 1.25 µg/mL | 50 µg/mL (≈ 181 µM) | 0.1 µg/mL (≈ 0.361 µM)
CCCOc1ccc(Cl)cc1C(=C(C)C)n1ccnc1 | 6.3 µg/mL (≈ 21.7 µM) | 0.31 µg/mL | 25 µg/mL (≈ 86 µM) | 0.2 µg/mL (≈ 0.688 µM)
CCC(CC)=C(c1cc(Cl)ccc1OC)n1cncn1 | 100 µg/mL (≈ 343 µM) | 1.25 µg/mL | 100 µg/mL (≈ 343 µM) | 0.8 µg/mL (≈ 2.74 µM)
C=C(c1cccc(OCc2ccc(Cl)cc2)c1)n1ccnc1 | 12.5 µg/mL (≈ 40.2 µM) | 5 µg/mL | 50 µg/mL (≈ 161 µM) | 1.6 µg/mL (≈ 5.15 µM)
CC(C)COc1ccccc1/C(=C\CN1CCOCC1)n1ccnc1 | > 100 µg/mL | 2.5 µg/mL | > 100 µg/mL | 6.3 µg/mL (≈ 18.5 µM)
CCCOc1ccccc1C(=C(C)C)n1ccnc1 | 0.8 µg/mL (≈ 3.12 µM) | 0.31 µg/mL | 12.5 µg/mL (≈ 48.8 µM) | 0.2 µg/mL (≈ 0.78 µM)
CC(C)COc1ccc(Cl)cc1/C(=C\CN(C)C)n1cncn1 | > 100 µg/mL | 0.31 µg/mL | > 100 µg/mL | 12.5 µg/mL (≈ 37.3 µM)
CCC(CC)=C(c1cc(Cl)ccc1OCc1ccc(Cl)cc1)n1cncn1 | > 100 µg/mL | 20 µg/mL | > 100 µg/mL | > 100 µg/mL
C=C(c1ccccc1N(Cc1ccc(Cl)cc1)C(=O)C(F)(F)F)n1ccnc1 | 50 µg/mL (≈ 123 µM) | 20 µg/mL | 1.6 µg/mL (≈ 3.94 µM) | 1.6 µg/mL (≈ 3.94 µM)
C=C(c1ccccc1OCC(C)C)n1ccnc1 | 1.6 µg/mL (≈ 6.6 µM) | 0.63 µg/mL | 100 µg/mL (≈ 413 µM) | 0.1 µg/mL (≈ 0.413 µM)
CN(C)C/C=C(\c1ccccc1OCc1ccc(Cl)cc1)n1ccnc1 | > 100 µg/mL | 1.25 µg/mL | > 100 µg/mL | 1.6 µg/mL (≈ 4.35 µM)
COc1ccc(Cl)cc1/C(=C/c1ccccc1)n1ccnc1 | 25 µg/mL (≈ 80.4 µM) | > 20 µg/mL | 12.5 µg/mL (≈ 40.2 µM) | 6.2 µg/mL (≈ 19.9 µM)
C/C(CN(C)C)=C(\c1ccccc1OCC(C)C)n1ccnc1 | > 100 µg/mL | 0.63 µg/mL | > 100 µg/mL | 0.8 µg/mL (≈ 2.55 µM)
CC(C)COc1ccccc1/C(=C/CN(C)C)n1ccnc1 | > 100 µg/mL | 5 µg/mL | > 100 µg/mL | > 100 µg/mL
C/C(CN(C)C)=C(/c1ccccc1OCC(C)C)n1ccnc1 | > 100 µg/mL | 1.25 µg/mL | > 100 µg/mL | 25 µg/mL (≈ 79.8 µM)
C=C(c1ccccc1)n1ccnc1 | > 100 µg/mL | > 20 µg/mL | > 100 µg/mL | 100 µg/mL (≈ 587 µM)
C=C(c1cc(Cl)ccc1OCCC(C)C)n1cncn1 | > 100 µg/mL | 20 µg/mL | > 100 µg/mL | 0.8 µg/mL (≈ 2.74 µM)
CC=C(c1cc(Cl)ccc1OCc1ccc(Cl)cc1)n1ccnc1 | 0.8 µg/mL (≈ 2.23 µM) |  | 3.1 µg/mL (≈ 8.63 µM) | 0.8 µg/mL (≈ 2.23 µM)
CC(C)COc1ccc(Cl)cc1/C(=C\CN(C)C)n1ccnc1 | > 100 µg/mL | 2.5 µg/mL | > 100 µg/mL | 0.8 µg/mL (≈ 2.4 µM)
C=C(c1ccccc1OC(CCC)c1ccccc1)n1ccnc1 (stereo not drawn) | 12.5 µg/mL (≈ 39.3 µM) |  | 12.5 µg/mL (≈ 39.3 µM) | 0.4 µg/mL (≈ 1.26 µM)
C=C(c1ccccc1OCCCC)n1ccnc1 | 1.6 µg/mL (≈ 6.6 µM) |  | 25 µg/mL (≈ 103 µM) | 50 µg/mL (≈ 206 µM)
C=C(c1ccccc1OCCc1ccc(Cl)cc1Cl)n1ccnc1 | 0.4 µg/mL (≈ 1.11 µM) |  | 25 µg/mL (≈ 69.6 µM) | 0.1 µg/mL (≈ 0.278 µM)
C=C(c1cc(Cl)cc(Cl)c1OCc1ccc(Cl)cc1)n1ccnc1 | > 100 µg/mL |  | > 100 µg/mL | 6.2 µg/mL (≈ 16.3 µM)

SMILES | MIC [1] | minimal effective concentration [2] | MIC [3] | MIC [4]
C=C(c1ccccc1OCCC)n1ccnc1 | 1.6 µg/mL (≈ 7.01 µM) |  | 100 µg/mL (≈ 438 µM) | 0.1 µg/mL (≈ 0.438 µM)
CC=C(c1ccccc1OCc1cccc(Cl)c1)n1ccnc1 | 1.6 µg/mL (≈ 4.93 µM) |  | 6.2 µg/mL (≈ 19.1 µM) | 3.1 µg/mL (≈ 9.54 µM)
CC(C)=C(c1cc(Cl)ccc1OCCCOc1ccc(Cl)cc1)n1ccnc1 | > 100 µg/mL |  | > 100 µg/mL | 3.1 µg/mL (≈ 7.43 µM)
C=C(c1ccccc1OCCCc1ccccc1)n1ccnc1 | 3.1 µg/mL (≈ 10.2 µM) |  | 12.5 µg/mL (≈ 41.1 µM) | 0.1 µg/mL (≈ 0.329 µM)
CC(C)COc1ccccc1/C(=C/CN(C)c1ccccc1)n1ccnc1 | 6.3 µg/mL (≈ 17.4 µM) | 5 µg/mL | 12.5 µg/mL (≈ 34.6 µM) | 0.1 µg/mL (≈ 0.277 µM)
CCC=C(c1cc(Cl)ccc1OCc1ccc(Cl)cc1Cl)n1ccnc1 | 0.8 µg/mL (≈ 1.96 µM) |  | 12.5 µg/mL (≈ 30.7 µM) | 0.2 µg/mL (≈ 0.491 µM)
CCCOc1ccccc1/C(=C\CN(C)C)n1ccnc1 | > 100 µg/mL | 0.31 µg/mL | > 100 µg/mL | 12.5 µg/mL (≈ 43.8 µM)
C=C(c1ccccc1OCc1ccc(Cl)c(Cl)c1)n1ccnc1 | 3.1 µg/mL (≈ 8.98 µM) |  | 25 µg/mL (≈ 72.4 µM) | 0.1 µg/mL (≈ 0.29 µM)
CCC=C(c1cc(Cl)ccc1OCc1ccccc1)n1ccnc1 | 1.6 µg/mL (≈ 4.72 µM) |  | 6.2 µg/mL (≈ 18.3 µM) | 1.6 µg/mL (≈ 4.72 µM)
C/C=C(\c1cc(Cl)ccc1OCCC)n1ccnc1 | 1.6 µg/mL (≈ 5.78 µM) | 0.63 µg/mL | 25 µg/mL (≈ 90.3 µM) | 0.1 µg/mL (≈ 0.361 µM)
CC(C)=C(c1ccccc1OCCc1ccccc1)n1ccnc1 | 0.8 µg/mL (≈ 2.51 µM) |  | 50 µg/mL (≈ 157 µM) | 0.1 µg/mL (≈ 0.314 µM)
C/C=C(/c1cc(Cl)ccc1OCCC)n1ccnc1 | 6.3 µg/mL (≈ 22.8 µM) | 0.63 µg/mL | 25 µg/mL (≈ 90.3 µM) | 0.1 µg/mL (≈ 0.361 µM)
CC(C)=C(c1cc(Cl)ccc1OCc1ccc(C)cc1)n1ccnc1 | 12.5 µg/mL (≈ 35.4 µM) |  | 25 µg/mL (≈ 70.8 µM) | 1.6 µg/mL (≈ 4.53 µM)
C=C(c1cc(Cl)ccc1OCc1ccc(C)cc1)n1ccnc1 | 1.6 µg/mL (≈ 4.93 µM) |  | 25 µg/mL (≈ 77 µM) | 0.8 µg/mL (≈ 2.46 µM)
C=C(c1ccc(Cl)cc1OC)n1ccnc1 | 100 µg/mL (≈ 426 µM) |  | > 100 µg/mL | 25 µg/mL (≈ 107 µM)
C=C(c1cc(Cl)ccc1OCCc1ccccc1)n1ccnc1 | 6.3 µg/mL (≈ 19.4 µM) |  | 50 µg/mL (≈ 154 µM) | 0.1 µg/mL (≈ 0.308 µM)
C=C(c1ccccc1OC(CC)c1ccccc1)n1ccnc1 (stereo not drawn) | 3.1 µg/mL (≈ 10.2 µM) |  | 6.2 µg/mL (≈ 20.4 µM) | 0.1 µg/mL (≈ 0.329 µM)
C=C(c1cc(Cl)ccc1OC(CC)c1ccccc1)n1ccnc1 (stereo not drawn) | 12.5 µg/mL (≈ 36.9 µM) |  | > 100 µg/mL | 0.1 µg/mL (≈ 0.295 µM)
CC=C(c1cc(Cl)ccc1OCc1ccccc1)n1ccnc1 | 3.1 µg/mL (≈ 9.54 µM) |  | 6.2 µg/mL (≈ 19.1 µM) | 0.2 µg/mL (≈ 0.616 µM)
C=C(c1ccccc1OCc1ccc(CC)cc1)n1ccnc1 | 25 µg/mL (≈ 82.1 µM) |  | 12.5 µg/mL (≈ 41.1 µM) | 0.1 µg/mL (≈ 0.329 µM)
CC(C)=C(c1ccccc1OCCCc1ccccc1)n1ccnc1 | 1.6 µg/mL (≈ 4.81 µM) |  | 25 µg/mL (≈ 75.2 µM) | 0.2 µg/mL (≈ 0.602 µM)
C=C(c1ccc(Cl)cc1OCc1ccc(Cl)cc1)n1ccnc1 | > 100 µg/mL |  | > 100 µg/mL | > 100 µg/mL
C=C(c1ccccc1OCCOc1ccccc1)n1ccnc1 | 12.5 µg/mL (≈ 40.8 µM) |  | 50 µg/mL (≈ 163 µM) | 0.1 µg/mL (≈ 0.326 µM)
C=C(c1ccccc1OC(C)c1ccc(Cl)cc1)n1ccnc1 (stereo not drawn) | 6.2 µg/mL (≈ 19.1 µM) |  | 3.1 µg/mL (≈ 9.54 µM) | 0.1 µg/mL (≈ 0.308 µM)
C=C(c1ccccc1NCc1ccc(Cl)cc1)n1ccnc1 | > 100 µg/mL |  | > 100 µg/mL | > 100 µg/mL
